Results taken from ChEMBL document CHEMBL3593234, “Lanostane Triterpenes from the Tibetan Medicinal Mushroom Ganoderma leucocontextum and Their Inhibitory Effects on HMG-CoA Reductase and α-Glucosidase” (J Nat Prod, 2015).

Assays:
[1] = Inhibition of Baker's yeast alpha-glucosidase; design: species or system Saccharomyces cerevisiae
Procedure, shortened: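 Baker's yeast α-glucosidase assay read by absorbance at 405 nm. Control wells got phosphate buffer instead of compound, and blanks got buffer instead of enzyme. Percent inhibition was calculated from blank-corrected OD of test versus control wells.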

K562 = assay: Cytotoxicity against human K562 cells by MTT method; assay type: functional, cell-based; conditions: Homo sapiens, K562
[2] = target: Sucrase-isomaltase, intestinal (Rattus norvegicus, UniProt P23739); assay: Inhibition of sucrase in rat intestinal mucosa pre-incubated for 40 mins using sucrose substrate; assay type: tissue-based
Procedure, shortened: (§1)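 Rat intestinal mucosa powder (1.0 g) was suspended in 3 mL 0.9% saline and sonicated at 4 °C (12 × 30 s), then spun at 10000g, 4 °C, 30 min; the supernatant served as enzyme. Compound in DMSO was mixed with substrate (maltose, sucrose or p-nitrophenyl-α-D-glucopyranoside) in 0.1 M phosphate buffer pH 6.9 and preincubated 40 min. Glucose was read by GOD kit at 550 nm, with blank-corrected percent inhibition.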

[3] = Inhibition of alpha-glucosidase in rat intestinal mucosa pre-incubated for 40 mins using p-nitrophenyl-alpha-D-glucopyranoside substrate; assay type: tissue-based; procedure, shortened: as §1
[4] = target: T1, 3-hydroxy-3-methylglutaryl-coenzyme A reductase (Sus scrofa, UniProt Q1W675); assay: Inhibition of pig liver microsomes HMG-CoA reductase incubated for 5 mins in using HMG-CoA and NADPH by colorimetric method
T1 sequence (Q1W675 whole entry): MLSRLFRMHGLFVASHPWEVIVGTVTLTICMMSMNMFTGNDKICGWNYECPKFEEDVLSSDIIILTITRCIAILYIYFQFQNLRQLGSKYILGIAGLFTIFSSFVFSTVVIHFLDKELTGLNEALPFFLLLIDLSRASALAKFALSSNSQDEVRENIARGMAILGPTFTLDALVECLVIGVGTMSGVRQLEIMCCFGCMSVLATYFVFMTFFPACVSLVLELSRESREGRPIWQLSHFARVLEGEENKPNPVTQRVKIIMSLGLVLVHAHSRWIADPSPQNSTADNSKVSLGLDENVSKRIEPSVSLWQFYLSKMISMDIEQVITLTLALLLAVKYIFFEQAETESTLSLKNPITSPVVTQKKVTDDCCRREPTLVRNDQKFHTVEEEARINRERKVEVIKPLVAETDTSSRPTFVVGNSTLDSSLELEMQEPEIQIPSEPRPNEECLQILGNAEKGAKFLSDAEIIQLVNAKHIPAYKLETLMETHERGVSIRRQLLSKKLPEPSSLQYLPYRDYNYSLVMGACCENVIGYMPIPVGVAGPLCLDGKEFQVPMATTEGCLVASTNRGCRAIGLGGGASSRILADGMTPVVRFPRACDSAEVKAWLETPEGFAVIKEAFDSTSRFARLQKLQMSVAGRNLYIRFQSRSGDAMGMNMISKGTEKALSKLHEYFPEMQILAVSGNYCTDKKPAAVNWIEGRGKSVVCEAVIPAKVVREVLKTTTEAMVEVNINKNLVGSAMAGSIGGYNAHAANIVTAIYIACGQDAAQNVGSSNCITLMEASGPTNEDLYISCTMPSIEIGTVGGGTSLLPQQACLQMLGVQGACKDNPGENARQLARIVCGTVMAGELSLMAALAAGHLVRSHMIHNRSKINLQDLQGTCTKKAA
Procedure, shortened: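 Pig liver microsomal HMG-CoA reductase at about 4 U/mL final, with compound at 2.5–80 μM final and 200 μM HMG-CoA. Buffer was 0.1 mol/L potassium phosphate pH 7.0 with EDTA, dithiothreitol and BSA. After 5 min at 37 °C, 100 μM NADPH was added for 15 min at 37 °C. Absorbance was read at 340 nm, with percent inhibition from blank-corrected OD.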

PC-3 = assay: Cytotoxicity against human PC3 cells by MTT method; assay type: functional, cell-based; conditions: Homo sapiens, PC-3
[5] = target: T2, 3-hydroxy-3-methylglutaryl-coenzyme A reductase (Homo sapiens, UniProt P04035); assay: Inhibition of HMG-CoA reductase (unknown origin)
T2 sequence (P04035 whole entry): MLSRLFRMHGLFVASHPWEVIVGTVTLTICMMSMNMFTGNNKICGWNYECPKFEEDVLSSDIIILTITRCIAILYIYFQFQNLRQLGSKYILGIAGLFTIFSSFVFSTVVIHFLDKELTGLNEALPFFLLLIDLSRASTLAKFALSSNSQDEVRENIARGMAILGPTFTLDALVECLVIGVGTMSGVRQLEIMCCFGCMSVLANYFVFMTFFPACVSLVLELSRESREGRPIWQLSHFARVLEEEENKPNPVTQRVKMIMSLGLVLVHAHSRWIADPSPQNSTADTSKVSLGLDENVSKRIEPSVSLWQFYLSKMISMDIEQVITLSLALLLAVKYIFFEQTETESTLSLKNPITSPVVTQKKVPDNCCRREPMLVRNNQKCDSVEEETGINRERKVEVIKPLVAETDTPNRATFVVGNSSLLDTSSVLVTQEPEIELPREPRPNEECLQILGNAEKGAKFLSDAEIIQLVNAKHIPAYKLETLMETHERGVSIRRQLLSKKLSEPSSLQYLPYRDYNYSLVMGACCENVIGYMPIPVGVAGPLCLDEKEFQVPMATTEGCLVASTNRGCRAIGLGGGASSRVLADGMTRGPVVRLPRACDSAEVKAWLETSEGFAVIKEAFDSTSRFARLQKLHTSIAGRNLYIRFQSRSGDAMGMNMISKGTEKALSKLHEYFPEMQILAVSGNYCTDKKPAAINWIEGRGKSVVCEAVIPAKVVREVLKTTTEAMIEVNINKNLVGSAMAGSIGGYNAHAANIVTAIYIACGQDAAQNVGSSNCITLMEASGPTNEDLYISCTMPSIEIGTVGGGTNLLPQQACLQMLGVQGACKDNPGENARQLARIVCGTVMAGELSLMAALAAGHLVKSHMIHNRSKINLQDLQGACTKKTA
Procedure, shortened: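 Pig liver microsomal enzyme (about 4 U/mL final), colorimetric. Compounds at 2.5–80 μM final with HMG-CoA (200 μM final) in 0.1 mol/L potassium phosphate pH 7.0 (3.5 mmol/L EDTA, 10 mmol/L DTT, 0.1 g/L BSA). Preincubated 5 min at 37 °C, then NADPH (100 μM final) added for 15 min at 37 °C. A340 read; % inhibition against enzyme-free blanks and compound-free controls.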

[6] = Inhibition of alpha-glucosidase (unknown origin); design: species or system Homo sapiens
Procedure, shortened: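 Baker's yeast enzyme with phosphate buffer; absorbance read at 405 nm. Compound-free controls and enzyme-free blanks used. % inhibition = [(ODcontrol − ODcontrol blank) − (ODtest − ODtest blank)]/(ODcontrol − ODcontrol blank) × 100.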

Sequence of Sucrase-isomaltase, intestinal (P23739 1-1013 limits assumed): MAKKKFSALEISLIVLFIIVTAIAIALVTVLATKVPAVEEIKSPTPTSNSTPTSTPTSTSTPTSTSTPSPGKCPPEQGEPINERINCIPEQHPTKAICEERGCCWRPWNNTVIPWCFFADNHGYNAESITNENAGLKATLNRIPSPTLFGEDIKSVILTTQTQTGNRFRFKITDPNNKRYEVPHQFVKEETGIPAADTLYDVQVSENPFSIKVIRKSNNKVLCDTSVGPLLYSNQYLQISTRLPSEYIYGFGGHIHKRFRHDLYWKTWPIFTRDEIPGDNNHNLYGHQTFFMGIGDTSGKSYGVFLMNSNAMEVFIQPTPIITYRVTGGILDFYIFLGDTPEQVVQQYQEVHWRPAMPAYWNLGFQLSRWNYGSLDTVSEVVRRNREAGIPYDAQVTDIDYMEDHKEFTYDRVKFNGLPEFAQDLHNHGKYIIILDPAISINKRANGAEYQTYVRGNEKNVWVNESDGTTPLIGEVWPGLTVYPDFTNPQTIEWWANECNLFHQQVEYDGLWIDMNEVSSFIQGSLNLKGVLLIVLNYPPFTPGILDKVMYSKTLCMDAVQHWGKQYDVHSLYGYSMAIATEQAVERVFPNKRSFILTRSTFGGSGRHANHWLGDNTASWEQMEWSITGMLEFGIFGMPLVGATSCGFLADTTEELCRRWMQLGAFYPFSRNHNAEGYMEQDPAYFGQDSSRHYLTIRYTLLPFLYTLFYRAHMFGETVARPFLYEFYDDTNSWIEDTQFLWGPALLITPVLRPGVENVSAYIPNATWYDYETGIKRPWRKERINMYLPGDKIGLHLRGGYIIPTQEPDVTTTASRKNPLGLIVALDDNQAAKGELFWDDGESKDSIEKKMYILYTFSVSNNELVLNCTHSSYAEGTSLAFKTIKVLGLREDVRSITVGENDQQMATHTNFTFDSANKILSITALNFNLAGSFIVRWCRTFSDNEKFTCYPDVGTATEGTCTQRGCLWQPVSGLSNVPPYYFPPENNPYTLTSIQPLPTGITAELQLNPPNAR
Sequence of Sucrase-isomaltase, intestinal (P23739 1014-1841 limits assumed): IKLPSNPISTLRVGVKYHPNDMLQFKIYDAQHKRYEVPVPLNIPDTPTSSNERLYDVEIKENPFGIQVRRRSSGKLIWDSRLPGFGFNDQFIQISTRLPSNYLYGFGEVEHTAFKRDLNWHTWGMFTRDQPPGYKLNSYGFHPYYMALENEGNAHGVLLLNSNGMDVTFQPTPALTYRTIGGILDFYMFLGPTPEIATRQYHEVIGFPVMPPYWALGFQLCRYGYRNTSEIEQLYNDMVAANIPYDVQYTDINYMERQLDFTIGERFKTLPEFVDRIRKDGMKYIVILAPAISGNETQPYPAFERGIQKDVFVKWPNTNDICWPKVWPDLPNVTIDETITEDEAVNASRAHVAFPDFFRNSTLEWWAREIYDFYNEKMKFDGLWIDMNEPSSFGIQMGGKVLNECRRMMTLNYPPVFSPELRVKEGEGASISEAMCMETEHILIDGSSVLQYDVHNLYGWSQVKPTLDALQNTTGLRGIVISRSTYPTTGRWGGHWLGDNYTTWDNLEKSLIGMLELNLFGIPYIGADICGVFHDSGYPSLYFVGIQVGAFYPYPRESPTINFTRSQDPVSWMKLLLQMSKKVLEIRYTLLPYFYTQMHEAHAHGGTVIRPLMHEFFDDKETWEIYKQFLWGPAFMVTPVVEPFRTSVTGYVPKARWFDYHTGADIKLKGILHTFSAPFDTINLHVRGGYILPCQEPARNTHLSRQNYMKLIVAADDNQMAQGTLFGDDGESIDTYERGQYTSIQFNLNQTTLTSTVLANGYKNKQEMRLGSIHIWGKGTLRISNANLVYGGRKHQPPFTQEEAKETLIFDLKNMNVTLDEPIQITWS

IC50 [1] [µM]	IC50 [2] [µM]	IC50 [3] [µM]	IC50 [4] [µM]	Structure (SMILES)	IC50 (K562) [µM]	IC50 (PC-3) [µM]	IC50 [5] [µM]	IC50 [6] [µM]
13.6	8.4	1.5	18.9	CC(C)=CCC/C(C)=C/CC/C(=C/Cc1cc(O)ccc1O)C(=O)OC[C@@](C)(O)[C@@H](O)CC[C@@H](C)[C@H]1CC[C@@]2(C)C3=CC[C@H]4C(C)(C)C(=O)CC[C@]4(C)C3=CC[C@]12C	48.6	58.4		
				C/C(=C\CC[C@@H](C)[C@H]1C[C@H](O)[C@@]2(C)C3=CC[C@H]4C(C)(C)C(=O)CC[C@]4(C)C3=CC[C@]12C)C(=O)O			21.7	
> 50	> 50	> 50	> 100	CC(C)=CCC/C(C)=C/CC/C(=C\Cc1cc(O)ccc1O)C(=O)O[C@@H](CC[C@@H](C)[C@H]1CC[C@@]2(C)C3=CC[C@H]4C(C)(C)C(=O)CC[C@]4(C)C3=CC[C@]12C)[C@](C)(O)CO	104	> 200		
2.5	22.5	8.1	24.1	CC(C)=CCC/C(C)=C/CC/C(=C/Cc1cc(O)ccc1O)C(=O)O[C@@H](CC[C@@H](C)[C@H]1CC[C@@]2(C)C3=CC[C@H]4C(C)(C)C(=O)CC[C@]4(C)C3=CC[C@]12C)[C@](C)(O)CO	48.4	14.4		
				C/C(=C\CC[C@@H](C)[C@H]1CC[C@@]2(C)C3=C(CC[C@]12C)[C@@]1(C)CC[C@H](O)C(C)(C)[C@@H]1CC3=O)C(=O)O			22.3	
				C/C(=C\CC[C@@H](C)[C@H]1CC[C@@]2(C)C3=CC[C@H]4C(C)(C)[C@@H](O)CC[C@]4(C)C3=CC[C@]12C)CO [GANODEROL B]				120
5.9	18.5	9.3	> 100	CC(C)=CCC/C(C)=C/CC/C(=C/Cc1cc(O)ccc1O)C(=O)OC[C@@](C)(O)[C@@H](O)CC[C@@H](C)[C@H]1CC[C@@]2(C)C3=C(CC[C@]12C)[C@@]1(C)CCC(=O)C(C)(C)[C@@H]1CC3=O	10.7	10.8		
